# Screening results deposited in PubChem BioAssay by Broad Institute.
# In the library only some 3.6% were active in any assay of this set; here they are far more common.
# T cruzi repl = blocks replication of Trypanosoma cruzi. inhibition, % (no concentration beside the values). T. cruzi beta-gal in NIH3T3, luminescence, 90 h. 1.4% of 300,000 active;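 active = mean inhibition across valid replicates above about 55%, limit read from the data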;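 note: signal also drops with host cell toxicity which is not excluded here; higher percent means less beta-gal luminescence so fewer parasites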
#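 System: mouse NIH/3T3 fibroblasts infected with β-gal-expressing T. cruzi Tulahuen C4 / Input: NIH/3T3 cells, 5,000 per well / Buffer or medium: Low-serum DMEM with 2% FBS / Probe or stimulus: 5000 reporter trypomastigotes per well / Schedule: ≥90 h infection period, 3 h prior cell attachment / Measured by: GalScreen luminescence, 60 min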
# Beta cell apopt = beta cell apoptosis inhibition; protection from apoptosis, % (concentration not given with the values); 0.8% of 300,000 active; AID 435005; INS-1E cytokine-induced death, ATP luminescence, 48 h; percent of positive-control rescue, neutral wells zero;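 active = Every replicate reaches about 75%, or at least half do and their mean reaches it too, limit read from the data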;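 note: higher means more ATP so stronger rescue from cytokine killing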
# HIF act = HIF pathway transcriptional activation; U2OS HRE-luciferase reporter, luminescence; normalized: DMSO 0%, desferrioxamine 100%; activation, % at 7.5 µM (by protocol); 0.32% of 300,000 active; AID 1910;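 active = mean activation of at least 10% of the iron chelator positive control signal, with at least half of replicates also reaching 10%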
# CSC inhib = blocks cancer stem cells; cancer stem cell-like cells viability, luminescence; inhibition, % at 7.5 µM; 1.1% of 300,000 active; AID 2717; in the data active = inhibition above about 75%; tested in HMLE shEcad cells
# PfHsp90 set2 = inhibits growth of yeast expressing Plasmodium falciparum Hsp90; S. cerevisiae expressing PfHsp90, BacTiter-Glo ATP, 48 h; yeast lacking PDR1 and PDR3 efflux regulators; inhibition, % at 9.4 µM; 0.32% of 310,000 active; AID 504621;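 active = every replicate shows inhibition above about 80%, whatever the replicate mean, limit read from the data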
# SKKanGAS inh = inhibitors of SKKanGAS S. pyogenes growth in kanamycin (SK-promoter or general growth effect). BacTiter-Glo, 6 h. inhibition, % at 7.5 µM. 1.3% of 300,000 active;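 active = mean replicate score, as percent of positive control median, at least 50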;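 note: strain carries kanamycin resistance gene driven by streptokinase promoter and grows in 40 µg/ml kanamycin; loss of luminescence reflects streptokinase promoter inhibition or plain growth inhibition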
# A number is an active result; 0 = inactive; ? = inconclusive; - = no result given.
SMILES,T cruzi repl,Beta cell apopt,HIF act,CSC inhib,PfHsp90 set2,SKKanGAS inh
C#CCN(C[C@@H](CC(C)C)NC(=O)OC(C)(C)C)S(=O)(=O)c1ccc(Br)cc1F,-,-,-,-,0,-
COc1ccc(S(=O)(=O)N2CCN(C(=O)NCc3ccc(C)cc3)CC2)cc1,0,0,0,0,0,0
COc1ccc(C2SCC(=O)N2CC23CC4CC(CC(C4)C2)C3)cc1 (stereo not drawn),61,0,0,0,0,0
Oc1ccccc1-c1nc(NCc2ccco2)c2ccccc2n1,0,0,0,0,0,0
CCC(C)n1c(C)nc2c(c1=O)c1nc3ccccc3nc1n2CCC1=CCCCC1 (stereo not drawn),59,0,0,0,0,0
Cc1ccc(NC(=O)c2cc(-n3cnnc3)ccc2Cl)cc1,0,0,0,0,-,0
CC1(C)N=C(N)N=C(N)N1c1ccc(Oc2ccc(Cl)cc2)c(Cl)c1,55,0,0,89,0,94
COc1ccc(-c2sc3ccccc3c2C#CC2(O)CCCCC2)cc1,0,0,0,89.0,0,101.0
Cc1cc2ncc(-c3cccs3)nc2cc1C,0,0,0,0,0,0
O=C(O)Cn1cc(/C=C/[N+](=O)[O-])c2ccccc21,0,0,0,0,0,0
COc1ccc(OC)c(NC(=O)CCC(=O)N(Cc2ccc(OC)c(OC)c2)c2nccs2)c1,0,0,0,0,0,0
Cc1ccc(N(C(=O)c2csnn2)C(C(=O)NC2CCCCC2)c2ccncc2)cc1 (stereo not drawn),0,0,0,0,0,0
CCN1CC(C)(C)N(C(=O)c2ccccc2)CC1(C)C,-,-,-,-,0,-
Nc1nc(-c2ccccc2)cc(-c2ccccc2O)n1,0,0,0,0,0,0
COc1ccc(/C=N/NC(=O)c2ccccc2O)cc1CSc1ccccn1,0,0,197,0,0,0
O=[N+]([O-])c1cccc(NC(=S)Nc2nc(-c3ccccc3Cl)cs2)c1,0,0,0,86,0,?
COc1ccc(N=Nc2ccc(O)c3ncccc23)cc1,0,103.6,91.6,151.3,104.0,69.7
Cc1nc(C)c(C(=O)O)s1,0,0,0,0,0,0
Cc1ccc2nc(N(CCCN(C)C)C(=O)c3ccc4ncsc4c3)sc2c1,0,0,0,0,0,0
Oc1ccc(N=Nc2n[nH]c(-c3ccc(Br)cc3)n2)cc1,0,0,0,0,0,0
Cc1ccc(NC(=O)c2ccc(Cl)c(S(=O)(=O)N3CCc4ccccc43)c2)nc1,-,-,-,-,0,-
Cn1c(=O)c(-c2cc(=O)[nH][nH]2)c(O)c2ccccc21,0,-,0,0,0,0
CCCOc1ccc2c3c(c(=O)oc2c1OCCC)CCCC3,0,100,0,-,0,0
CC1CC(C)CN(S(=O)(=O)c2ccc3c(c2)NC(=O)C(C)C(=O)N3)C1 (stereo not drawn),0,0,0,0,0,0
O=C(Oc1cccc2cccnc12)c1cccc(N2C(=O)C3C4CCC(C4)C3C2=O)c1 (stereo not drawn),0,79,0,0,-,0
SMILES,T cruzi repl,Beta cell apopt,HIF act,CSC inhib,PfHsp90 set2,SKKanGAS inh
Clc1ccc(-c2csc(Nc3cccnc3)n2)cc1,58,0,0,0,0,0
COc1cccc(/C=N/NC(=O)c2ccc(=O)[nH]n2)c1O,0,0,0,0,0,0
O=C(Nc1cccnc1)c1ccc([N+](=O)[O-])o1,0,0,0,0,0,0
COc1ccc(O)c(/C=N/NC(=O)CSc2nnc(C)n2-c2ccccc2)c1,0,0,0,0,0,0
Cc1ccc(-n2cccc2C(=S)N=P(N(C)C)(N(C)C)N(C)C)cc1,59,102,0,0,0,0
CCCCCCC1CC(C)(C(=O)CNc2nncs2)OC1=O (stereo not drawn),62,0,0,0,0,0
O=C(NCc1cccnc1)c1ccc([N+](=O)[O-])o1,74,0,0,0,-,0
COc1ccccc1/C=N/Nc1cc(C)nc2ccc(C)cc12,0,0,0,0,0,0
O=C(O)C1Nc2c(Cl)cc(Cl)c(Cl)c2C2C=CCC12 (stereo not drawn),0,0,0,0,0,0
CN(C)CCCN(C(=O)c1ccc(S(=O)(=O)N2CCOCC2)cc1)c1nc2ccc(F)cc2s1,65,-,0,0,-,0
O=C(NCCCn1ccnc1)c1ccc(-c2ccccc2)cc1,0,97,0,0,0,0
COc1ccc(S(=O)(=O)N2CCC(C(=O)NC3CCCCC3C)CC2)cc1 (stereo not drawn),0,0,0,0,0,0
CC(O)(P(=O)(O)O)P(=O)(O)O,-,-,-,-,0,-
O=C(NC(=S)Nc1cccnc1)c1cccc(Br)c1,0,0,0,0,0,0
Cc1cc(=O)n2nc(N3CCC(C(=O)NCc4cccc(Br)c4)CC3)sc2n1,0,0,0,0,0,0
O=C(NC(NC(=S)Nc1ccccc1Cl)C(Cl)(Cl)Cl)c1cccc(Cl)c1 (stereo not drawn),60.2,0,0,111.5,-,96.6
Cc1cc(CCCCCCCCc2cc(C)cc(=O)o2)oc(=O)c1,0,0,0,0,0,0
N#Cc1nc(-c2ccccc2F)oc1N1CCN(C(=O)c2ccco2)CC1,0,-,0,0,0,0
CCN(CC)CCNc1cc(C)nc2c1C(=O)C(=O)C=C2N1CCCCC1,60.4,0,42.3,0,0,0
Cc1ccc2nc(-c3ccncc3)cc(C(=O)NCCc3ccc(F)cc3)c2c1,56,0,0,0,0,0
S=C(NCCC(c1ccccc1)c1ccccc1)Nc1cccc(Cl)c1,0,0,0,122.5,0,101.7
N=c1c2c(-c3ccccc3)c(-c3ccccc3)n(Cc3ccco3)c2ncn1CCCN1CCOCC1,92,?,0,0,-,0
CNC(=S)N1N=C(c2ccc(Br)cc2)CC1c1ccc(Br)cc1 (stereo not drawn),78,-,0,0,0,0
CCn1cc(C(=O)NCc2ccco2)c(=O)c2cc(S(=O)(=O)N3CC(C)CC(C)C3)ccc21 (stereo not drawn),0,0,0,82.7,-,0
O=[N+]([O-])c1nn(-c2ccc3c(c2)OCCO3)n(O)c1=NCc1ccc(F)cc1,61,0,0,0,0,0
SMILES,T cruzi repl,Beta cell apopt,HIF act,CSC inhib,PfHsp90 set2,SKKanGAS inh
C=CC[C@@H](CC(=O)N[C@H](CO)Cc1ccccc1)C(=O)N[C@H](COC(=O)[C@@H](CC=C)Cc1ccc(F)cc1)Cc1c[nH]c2ccccc12,-,0,-,0,0,-
CCc1ccc(/C=C/c2c([N+](=O)[O-])c(=O)n(C)c(=O)n2C)cc1,0,0,0,0,0,49.9
O=[N+]([O-])c1nn(-c2ccc3c(c2)OCCO3)n(O)c1=NCCC1=CCCCC1,94,0,0,?,0,0
Cc1[nH]cnc1C(=O)N/N=C/c1ccc([N+](=O)[O-])s1,57,0,0,0,0,103
Cc1cccc(NC(=O)Cn2c(/C=C/c3ccccc3)nc3ccccc32)c1,0,80,0,0,0,0
CCNC(=S)Nc1cccc([N+](=O)[O-])c1,0,0,0,0,-,0
COc1ccc(NC(=O)CN(C)C(=O)/C=C/c2cn(-c3ccccc3)nc2-c2ccc(F)cc2)cc1,0,0,0,0,0,63
COc1ccc(NC(=O)CN(C)C(=O)/C=C/c2cn(-c3ccccc3)nc2-c2ccc(C)cc2)cc1,72,0,0,0,0,58
